Assay results as given in PMC4765894 (Journal of Medicinal Chemistry, 2015).
Entries after “also recorded” stand apart in the source; their conditions may differ.

Legend:
HIF-1 = experiment: Dual luciferase-reporter assay; assay type: cell-based, human; settings: HEK-293T, 24 h; for IC50: Homo sapiens
In short: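 HEK-293T seeded at 5 × 10^3 cells/well, attached 24 h, then transiently co-transfected with a firefly reporter carrying five HRE copies from the human VEGF promoter and a Renilla plasmid (pRL-SV40). Cells were then exposed to serially diluted test compound under 1% O2 for 24 h. Dual-Glo firefly read, then Stop & Glo Renilla read (10 min each). Firefly normalized to Renilla; three independent experiments.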

VEGF mRNA = experiment: Real-time PCR of VEGF mRNA under hypoxia; assay type: cell-based, human; settings: 1 μM, hypoxic conditions, 24 h, normalized against β-actin
In short: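 Cells were given test compound at 1 μM under hypoxic conditions for 24 h, with normoxic and hypoxic controls. Total RNA was extracted with TRIzol and cDNA made with MMLV reverse transcriptase. SYBR Green real-time PCR used 10-fold diluted cDNA and gene-specific primers: 2 min 50 °C, 10 min 95 °C, then 40 cycles of 15 s 95 °C and 1 min 60 °C. Mean CT values were normalized to β-actin; triplicate runs, averaged.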

[1] = tested on: cyclin-dependent kinase 6 (Cdk6); experiment: Western blot of Cdk6; assay type: cell-based, human; settings: 1 μM, hypoxic conditions, 24 h
In short: (§1)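 HEK-293T cells were held under hypoxia (1% O2) for 24 h with or without test compound at 1 μM, with a normoxic comparison. Total protein lysates were resolved by SDS-PAGE and transferred to nitrocellulose. Membranes were blocked 30 min at room temperature in 5% skim milk/TBS-0.1% Tween-20, then given primary antibody overnight at 4 °C and HRP secondary 1 h at room temperature. Detection was chemiluminescent, with β-actin as internal control.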

HIF-1β = experiment: Western blot of HIF-1β expression in HEK-293T cells under hypoxia; assay type: cell-based, human; settings: 1 μM, 24 h
In short: as §1

HIF-1α [2] = experiment: Western blot of HIF-1α expression in HEK-293T cells under hypoxia; assay type: cell-based, human; settings: 1 μM, hypoxia (1% O2), 24 h
In short: as §1

VEGF secretion = settings: cited from earlier work
HIF-1α [3] = settings: 4T1 cells, hypoxic conditions, concentrations between 10 and 100 nM; cited from earlier work

| SMILES | IC50 (HIF-1) [µM] | protein level of Cdk6 [1] | regulation of HIF-1β (HIF-1β) | expression level of HIF-1α (HIF-1α [2]) | other results |
| --- | --- | --- | --- | --- | --- |
| COc1ccc(C(=O)COc2cc(C(=O)[C@@H](C)Oc3ccc([C@H]4O[C@H](c5ccc(O[C@H](C)C(=O)c6ccc(OC)c(OCC(=O)c7ccc(OC)c(OC)c7)c6)c(OC)c5)[C@H](C)[C@H]4C)cc3OC)ccc2OC)cc1OC [MA02] | > 10000 |  |  |  | HIF-1 inhibitory activity in luciferase assay (in words) (HIF-1; hypoxia (1% O2)): almost inactive |
| COc1ccc([C@@H](O)[C@@H](C)Oc2ccc([C@H]3O[C@H](c4ccc(OC)c(OC)c4)[C@H](C)[C@H]3C)cc2OC)cc1OC [MA04, 4-O-methylsaucerneol] |  | decreased | did not regulate | significantly down-regulated; also recorded: inhibit the expression | VEGF mRNA levels (VEGF mRNA): significantly reduced |
| COc1ccc(C(=O)COc2ccc([C@H]3O[C@H](c4ccc(OCC(=O)c5ccc(OC)c(OC)c5)c(OC)c4)[C@H](C)[C@H]3C)cc2OC)cc1OC [MA07] |  | decreased | did not regulate | significantly down-regulated; also recorded: inhibit the expression |  |
| COc1cc([C@H]2O[C@H](c3ccc(O[C@H](C)C(=O)c4ccccc4)c(OC)c3)[C@H](C)[C@H]2C)ccc1O[C@H](C)C(=O)c1ccccc1 [MA11] |  | decreased | did not regulate | significantly down-regulated; also recorded: inhibit the expression |  |
| C#CCOc1cc(C(=O)[C@@H](C)Oc2ccc([C@H]3O[C@H](c4ccc(O[C@H](C)C(=O)c5ccc(C6(C(F)(F)F)N=N6)cc5)c(OC)c4)[C@H](C)[C@H]3C)cc2OC)ccc1OC [MA13] | 0.73 |  |  |  |  |
| COc1ccc(C(=O)[C@@H](C)Oc2ccc([C@H]3O[C@H](c4ccc(O[C@H](C)C(=O)c5ccc(C6(C(F)(F)F)N=N6)cc5)c(OC)c4)[C@H](C)[C@H]3C)cc2OC)cc1OCCOCCOCCNC(=O)CCCC[C@@H]1SC[C@@H]2NC(=O)N[C@@H]21 [MA14] | 2.32 |  |  |  |  |
| COc1ccc([C@@H](O)[C@@H](C)Oc2ccc([C@H]3O[C@H](c4ccc(O[C@H](C)[C@H](O)c5ccc(OC)c(OC)c5)c(OC)c4)[C@H](C)[C@H]3C)cc2OC)cc1OC [compound 1, manassantin A, reference compound] | 0.011 ± 0.003 |  | did not regulate | inhibit the expression | HIF-1 regulated VEGF secretion (VEGF secretion): dramatically reduced; hypoxia-induced HIF-1α expression (HIF-1α [3]): significantly inhibited |
